Assay results published in PMC8851504 (Proceedings of the National Academy of Sciences of the …, 2022).
Bridge positions count the residues as written; N and C are the ends. Ends that are not written are not given here.

Tests used:
[1] = tested on: human ErbB1 receptor (hErbB1) transiently expressed in HEK293T cells; assay: BRET assay of ligand-induced ErbB1 activation; format: cell-based; settings: for Agonism at / potency on mammalian ErbB1 (summary in words): summary statement
[2] = tested on: Erk1/2 phosphorylation downstream of human ErbB1 in HEK293 cells; format: cell-based; settings: comparison with hEGF; 2.5 or 10 nM; n = 3
Procedure, shortened: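 HEK293 cells at ~80% confluence were transfected with 15 ng human ErbB1 plasmid (Lipofectamine LTX) and grown 24 h in DMEM with 10% FBS. […] RIPA lysates containing protease and phosphatase inhibitors were run on SDS-PAGE and probed for phospho-Erk1/2 and GAPDH by fluorescent immunoblot. Phospho-Erk was normalised to GAPDH; n = 3, one-way ANOVA with Šídák's test.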

[3] = tested on: crickets (Acheta domesticus); assay: Cricket righting assay after injection; format: in vivo; settings: intraabdominal injection, up to 41 nmol/g (as stated in main text)
Procedure, shortened: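 House crickets (average mass 50 mg) received intraabdominal injections of 2 μL water or test compound at 1.4 to 41.5 nmol/g. Each cricket was then placed on its back and the time taken to right itself was recorded. Treated and water groups were compared by one-way ANOVA with Šídák's test.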

[4] = tested on: sheep blowflies (Lucilia cuprina); assay: Sheep blowfly paralysis/survival assay after injection; format: in vivo; settings: intraabdominal injection, up to 41 nmol/g (as stated in main text)
[5] = tested on: fruit flies (Drosophila melanogaster); assay: Fruit fly paralysis/survival assay after injection; format: in vivo; settings: intraabdominal injection, up to 41 nmol/g (as stated in main text)
[6] = tested on: paw-withdrawal threshold to mechanical stimulus in mice; assay: Paw-withdrawal threshold to mechanical stimulus; format: in vivo, mouse (C57BL/6J); settings: 200 pmol i.pl.; measured 1 h to 7 d; vs saline; n = 6 per group
Procedure, shortened: (§1)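 Male C57BL/6J mice (5 wk old) were given 200 pmol test compound, or vehicle alone, by shallow intraplantar hind-paw injection in 20 µL saline with 0.1% BSA. After 30 min acclimatisation on bar-bottom enclosures, paw-withdrawal thresholds were measured. Mechanical thresholds used automatic von Frey and thermal thresholds an automated thermal device. Readings were taken 3 d before injection and at 1 h–7 d, blinded, n = 6/group, two-way ANOVA with Šídák's test.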

[7] = tested on: paw-withdrawal threshold to thermal stimulus in mice; assay: Paw-withdrawal threshold to thermal stimulus; format: in vivo, mouse (C57BL/6J); settings: 200 pmol i.pl.; measured 1 h to 7 d; vs saline; n = 6 per group
Procedure, shortened: as §1

paw inflammation in mice = assay: Paw inflammation: visual inspection and paw thickness by calipers; format: in vivo, mouse (C57BL/6J); settings: 200 pmol i.pl.; over the time course of the experiment
Procedure, shortened: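 In male C57BL/6J mice, 200 pmol test compound, or vehicle alone, was injected intraplantar in 20 µL saline with 0.1% BSA. The injected paw was inspected for swelling and reddening at each time point up to 7 d. At 3 d, both hind paws were measured with electronic calipers and expressed as an ipsilateral/contralateral ratio. Groups were n = 6, compared by unpaired t test.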

[8] = tested on: hypersensitivity of the injected paw in mice; assay: Time course of hypersensitivity; format: in vivo, mouse (C57BL/6J); settings: intraplantar injection in mice
Procedure, shortened: as §1

## rMg1a: Mg1a produced by recombinant expression in bacteria with an additional Gly residue at the N terminus (GDISDYGDPCSDDLKDYCIHGDCFFLKELNQPACRCYTGYYGSRCEHIDHN; not fully specified; left off: His6, N-terminal, cleaved | MBP, N-terminal, cleaved)
[1]; BRET, HEK293T cells, Fig. 3A: stimulation with 100 nM ligand
  Activity at hErbB1 (in words): active at hErbB1
[1]
  Agonism at / potency on mammalian ErbB1 (summary in words): potent ligand of mammalian ErbB1 with activity comparable to that of hEGF
[2]
  Erk1/2 phosphorylation compared with hEGF: equivalent to that caused by hEGF
[3]
  Effect on crickets after injection: no effect
[4]
  Effect on blowflies after injection: no effect
[5]
  Effect on fruit flies after injection: no effect
[6]
  Paw-withdrawal threshold to mechanical stimulus: significant decrease
[7]
  Paw-withdrawal threshold to thermal stimulus: significant decrease
Paw inflammation in mice
  Visual signs of inflammation (e.g., redness or swelling): no visual signs of inflammation

## Mg1a (GDISDYGDPCSDDLKDYCIHGDCFFLKELNQPACRCYTGYYGSRCEHIDHN; disulfide 10-23, 18-34, 36-45)
[1]
  Agonism at / potency on mammalian ErbB1 (summary in words): potent agonist of the mammalian EGF receptor ErbB1
[8]
  Hypersensitivity of the injected paw (summary in words): long-lasting hypersensitivity
